Measurements published in ChEMBL document CHEMBL1154633, “Synthesis and biological evaluation of 2-alkynyl-N6-methyl-5'-N-methylcarboxamidoadenosine derivatives as potent and highly selective agonists for the human adenosine A3 receptor” (J Med Chem, 2009).
Activity calls are given as the source filed them. No cut-off for these calls is given here.

Tests used:
[1] = molecular target: Adenosine receptors; A1 & A3 (Homo sapiens) (UniProt P30542+P0DMS8); assay: Selectivity ratio of Ki for human recombinant adenosine A1 receptor to Ki for human recombinant adenosine A3 receptor
Outline: (§1)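 Selectivity is Ki at human A1R (displacement of [3H]CCPA) or at human A2AR (displacement of [3H]NECA) divided by Ki at human A3R (displacement of [3H]NECA). All receptors stably expressed in CHO cells, competition experiments in 96-well microplates.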

Adenosine receptor A3 [2] = molecular target: T1, Adenosine receptor A3 (Homo sapiens, UniProt P0DMS8); assay: Agonist activity at human recombinant adenosine A3 receptor expressed in CHO cells assessed as nonradiaoactive DELFIA Eu-GTP binding treated for 15 mins before addition of Eu-GTP measured after 45 mins by time-resolved fluorometric method; type: cell-based
T1 sequence (P0DMS8 whole entry): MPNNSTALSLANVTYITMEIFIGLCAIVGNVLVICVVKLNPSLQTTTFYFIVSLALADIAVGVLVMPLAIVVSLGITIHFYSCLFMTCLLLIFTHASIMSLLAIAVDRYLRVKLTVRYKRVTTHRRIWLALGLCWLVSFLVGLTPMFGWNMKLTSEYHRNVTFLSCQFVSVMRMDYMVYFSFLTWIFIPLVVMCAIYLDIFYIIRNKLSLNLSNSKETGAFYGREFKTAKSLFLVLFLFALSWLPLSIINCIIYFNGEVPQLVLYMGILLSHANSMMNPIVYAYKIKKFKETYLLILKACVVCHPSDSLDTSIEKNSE

Adenosine receptor A2a = Adenosine receptor A2a (Homo sapiens, UniProt P29274); assay: Displacement of [3H]NECA from human recombinant adenosine A2A receptor expressed in CHO cells; type: cell-based
Adenosine receptor A2a, sequence (P29274 whole entry): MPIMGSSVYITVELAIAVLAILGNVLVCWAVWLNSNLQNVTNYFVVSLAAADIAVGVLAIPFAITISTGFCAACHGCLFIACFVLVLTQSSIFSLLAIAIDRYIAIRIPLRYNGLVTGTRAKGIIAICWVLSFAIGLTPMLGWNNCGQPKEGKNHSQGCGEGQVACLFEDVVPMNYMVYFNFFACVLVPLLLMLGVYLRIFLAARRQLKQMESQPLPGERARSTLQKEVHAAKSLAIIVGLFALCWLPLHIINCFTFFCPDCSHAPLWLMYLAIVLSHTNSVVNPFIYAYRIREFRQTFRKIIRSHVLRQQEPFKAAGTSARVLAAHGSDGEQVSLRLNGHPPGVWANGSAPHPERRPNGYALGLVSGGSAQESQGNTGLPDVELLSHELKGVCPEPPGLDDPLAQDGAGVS
Outline: (§2)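 Competition binding in 96-well microplates with radioligand [3H]NECA on CHO cells stably transfected with human recombinant A2AR or A3R. Ki of unlabeled compound from displacement of specific binding, with 95% confidence intervals.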

Adenosine receptor A3 [3] = molecular target: T1, Adenosine receptor A3; assay: Displacement of [3H]NECA from human recombinant adenosine A3 receptor expressed in CHO cells; type: cell-based; outline: as §2
[4] = molecular target: T2, Adenosine receptor A3 (Homo sapiens) (UniProt P0DMS8); assay: Agonist activity at human recombinant adenosine A3 receptor expressed in CHO cells assessed as nonradiaoactive DELFIA Eu-GTP binding treated for 15 mins before addition of Eu-GTP measured after 45 mins by time-resolved fluorometric method in presence of increasing saponin concentration; type: cell-based
T2 sequence (whole entry): T1 sequence (P0DMS8 whole entry)

Adenosine receptor A1 = molecular target: T3, Adenosine receptor A1 (Homo sapiens, UniProt P30542); assay: Displacement of [3H]CCPA from human recombinant adenosine A1 receptor expressed in CHO cells; type: cell-based
T3 sequence (P30542 whole entry): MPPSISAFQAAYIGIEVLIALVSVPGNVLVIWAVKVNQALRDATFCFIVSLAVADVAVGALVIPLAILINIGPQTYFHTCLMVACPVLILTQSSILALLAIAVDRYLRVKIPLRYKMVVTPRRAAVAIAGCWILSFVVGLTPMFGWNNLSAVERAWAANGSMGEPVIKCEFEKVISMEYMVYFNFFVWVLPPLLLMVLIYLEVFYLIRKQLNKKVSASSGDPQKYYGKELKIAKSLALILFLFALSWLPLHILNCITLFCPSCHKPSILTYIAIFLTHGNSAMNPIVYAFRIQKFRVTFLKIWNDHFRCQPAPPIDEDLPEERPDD

[5] = molecular target: T2, Adenosine receptor A3 (Homo sapiens); assay: Agonist activity at human recombinant adenosine A3 receptor expressed in CHO cells assessed as nonradiaoactive DELFIA Eu-GTP binding treated for 15 mins before addition of Eu-GTP measured after 45 mins by time-resolved fluorometric method relative to Cl-IBMECA; type: cell-based; parameters: concentration or dose not given beside the values
Homo sapiens = species on record: Homo sapiens; assay: Selectivity ratio of Ki for human recombinant adenosine A2A receptor to Ki for human recombinant adenosine A3 receptor; outline: as §1
[6] = molecular target: T2, Adenosine receptor A3 (Homo sapiens); assay: Ratio of Cl-IBMECA EC50 to compound EC50 for human recombinant adenosine A3 receptor expressed in CHO cells; type: cell-based

## CNC(=O)[C@H]1O[C@@H](n2cnc3c(NC)nc(C#Cc4ccccc4)nc32)[C@H](O)[C@@H]1O
[1]
  Ratio Ki: 76500
Adenosine receptor A3 [2]
  EC50: 151 nM
Adenosine receptor A2a
  Ki: 41.7 µM
Adenosine receptor A3 [3]
  Ki: 0.44 nM
[4]
  Activity: inactive
Adenosine receptor A1
  Ki: 32.8 µM
[5]
  Activity: 100%
Homo sapiens
  Ratio Ki: 97000

## CNC(=O)[C@H]1O[C@@H](n2cnc3c(NOC)nc(C#Cc4ccccn4)nc32)[C@H](O)[C@@H]1O
[1]
  Ratio Ki: 3600
Adenosine receptor A3 [2]
  EC50: 52 nM
[4]
  Activity: inactive
[5]
  Activity: 100%
[6]
  Ratio EC50: 7
Homo sapiens
  Ratio Ki: 16400

## CNC(=O)[C@H]1O[C@@H](n2cnc3c(NOC)nc(C#Cc4ccccc4)nc32)[C@H](O)[C@@H]1O
[1]
  Ratio Ki: 4800
Adenosine receptor A3 [2]
  EC50: 120 nM
[4]
  Activity: inactive
[5]
  Activity: 100%
Homo sapiens
  Ratio Ki: 8600

## CNC(=O)[C@H]1O[C@@H](n2cnc3c(NC)nc(C#Cc4ccc(F)cc4)nc32)[C@H](O)[C@@H]1O
[1]
  Ratio Ki: 12500
Adenosine receptor A3 [2]
  EC50: 190 nM
Adenosine receptor A2a
  Ki: 12.7 µM
Adenosine receptor A3 [3]
  Ki: 0.43 nM
[4]
  Activity: inactive
Adenosine receptor A1
  Ki: 5.31 µM
[5]
  Activity: 100%
Homo sapiens
  Ratio Ki: 29500

## CNC(=O)[C@H]1O[C@@H](n2cnc3c(NOC)nc(C#Cc4ccc(F)cc4)nc32)[C@H](O)[C@@H]1O
[1]
  Ratio Ki: 1600
Adenosine receptor A3 [2]
  EC50: 210 nM
[4]
  Activity: inactive
[5]
  Activity: 100%
Homo sapiens
  Ratio Ki: 9800

## CNC(=O)[C@H]1O[C@@H](n2cnc3c(NC)nc(C#Cc4ccccn4)nc32)[C@H](O)[C@@H]1O
[1]
  Ratio Ki: 22000
Adenosine receptor A3 [2]
  EC50: 46 nM
Adenosine receptor A2a
  Ki: 24.3 µM
Adenosine receptor A3 [3]
  Ki: 0.4 nM
[4]
  Activity: inactive
Adenosine receptor A1
  Ki: 8.74 µM
[5]
  Activity: 100%
[6]
  Ratio EC50: 7
Homo sapiens
  Ratio Ki: 61000

## CONc1nc(C#Cc2ccccn2)nc2c1ncn2[C@@H]1O[C@H](CO)[C@@H](O)[C@H]1O
[5]
  Activity: 9%

## CNC(=O)[C@H]1O[C@@H](n2cnc3c(NCc4ccc(I)cc4)nc(Cl)nc32)[C@H](O)[C@@H]1O
Adenosine receptor A3 [2]
  EC50: 363 nM

## CONc1nc(C#Cc2ccccc2)nc2c1ncn2[C@@H]1O[C@H](CO)[C@@H](O)[C@H]1O
[1]
  Ratio Ki: 300
Adenosine receptor A3 [2]
  EC50: 320 nM
Adenosine receptor A3 [3]
  Ki: 3.8 nM
[5]
  Activity: 55%
Homo sapiens
  Ratio Ki: 1100

## CNc1nc(C#Cc2ccccc2)nc2c1ncn2[C@@H]1O[C@H](CO)[C@@H](O)[C@H]1O
[1]
  Ratio Ki: 500
Adenosine receptor A3 [2]
  EC50: 290 nM
[5]
  Activity: 65%
Homo sapiens
  Ratio Ki: 2500
